# ChEMBL document CHEMBL3112519, “Degrasyn-like symmetrical compounds: possible therapeutic agents for multiple myeloma (MM-I)” (Bioorg Med Chem, 2014)
# Activity calls are given as the source filed them. The calls are words filed in the database; no cut-off is given here.
# Key:
# [1] = Cytotoxicity against human MM1S cells after 72 hrs by MTT assay; type: functional, cell-based; details: MM1.S
# Outline: (§1)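 Cells were grown in RPMI 1640 with 10% heat-inactivated FBS and 2 mM glutamine. Non-adherent cells were seeded at 20,000 per well and adherent cells at 5,000. Compounds were serially diluted in medium from a final top concentration of 10 μM (DMSO ≤0.1%), with vehicle controls, and incubated at 37 °C for 72 h. MTT was added for 2 h, then SDS/DMF lysis (pH 4.7) for 6 h, and OD570 was read. IC50 was taken from the concentration range.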
# [2] = Cytotoxicity against human MM1S cells at 10 uM after 72 hrs by MTT assay; type: functional; details: MM1.S
# Outline: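 MM1.S cells were grown in RPMI 1640 with 10% heat-inactivated FBS and 2 mM glutamine and plated at 20,000 cells per well. They were exposed to a single 10 μM final concentration (DMSO ≤0.1%) or vehicle for 72 h at 37 °C. MTT was added for 2 h, followed by SDS/DMF lysis for 6 h and OD570 reading. Percent growth inhibition was calculated against vehicle.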
# [3] = target: Mast/stem cell growth factor receptor Kit (Homo sapiens) (UniProt P10721); assay: Inhibition of human c-kit kinase at 10000 nM
# [4] = species on record: Homo sapiens; assay: Inhibition of human Bcr-Abl kinase at 10000 nM
# [5] = test system: K562; assay: Cytotoxicity against human K562 cells after 72 hrs by MTT assay; type: functional, cell-based; details: K562, 72 h; outline: as §1
# [6] = Cytotoxicity against human Mino cells after 72 hrs by MTT assay; type: functional, cell-based; outline: as §1
# [7] = target: Tyrosine-protein kinase JAK2 (Homo sapiens) (UniProt O60674); assay: Inhibition of human JAK2 kinase at 10000 nM
# [8] = test system: A-375; assay: Cytotoxicity against human A375 cells after 72 hrs by MTT assay; type: functional, cell-based; details: A-375, 72 h; outline: as §1
# [9] = target: T1, Ubiquitin carboxyl-terminal hydrolase 9X (Homo sapiens, UniProt Q93008); assay: Inhibition of Usp9x in human Z138 cells using HA-Ub vinyl-sulfone as substrate at 1.25 to 5 uM after 4 hrs by immunoblotting analysis; type: cell-based
# [10] = target: T1, Ubiquitin carboxyl-terminal hydrolase 9X; assay: Inhibition of human recombinant N-terminal His6-Smt3-fusion-tagged Usp9x catalytic domain expressed in Escherichia coli using Ub-AMC as substrate incubated for 30 mins prior to substrate addition by fluorescence assay
# T1 sequence (Q93008 whole entry, the tested form may be a part): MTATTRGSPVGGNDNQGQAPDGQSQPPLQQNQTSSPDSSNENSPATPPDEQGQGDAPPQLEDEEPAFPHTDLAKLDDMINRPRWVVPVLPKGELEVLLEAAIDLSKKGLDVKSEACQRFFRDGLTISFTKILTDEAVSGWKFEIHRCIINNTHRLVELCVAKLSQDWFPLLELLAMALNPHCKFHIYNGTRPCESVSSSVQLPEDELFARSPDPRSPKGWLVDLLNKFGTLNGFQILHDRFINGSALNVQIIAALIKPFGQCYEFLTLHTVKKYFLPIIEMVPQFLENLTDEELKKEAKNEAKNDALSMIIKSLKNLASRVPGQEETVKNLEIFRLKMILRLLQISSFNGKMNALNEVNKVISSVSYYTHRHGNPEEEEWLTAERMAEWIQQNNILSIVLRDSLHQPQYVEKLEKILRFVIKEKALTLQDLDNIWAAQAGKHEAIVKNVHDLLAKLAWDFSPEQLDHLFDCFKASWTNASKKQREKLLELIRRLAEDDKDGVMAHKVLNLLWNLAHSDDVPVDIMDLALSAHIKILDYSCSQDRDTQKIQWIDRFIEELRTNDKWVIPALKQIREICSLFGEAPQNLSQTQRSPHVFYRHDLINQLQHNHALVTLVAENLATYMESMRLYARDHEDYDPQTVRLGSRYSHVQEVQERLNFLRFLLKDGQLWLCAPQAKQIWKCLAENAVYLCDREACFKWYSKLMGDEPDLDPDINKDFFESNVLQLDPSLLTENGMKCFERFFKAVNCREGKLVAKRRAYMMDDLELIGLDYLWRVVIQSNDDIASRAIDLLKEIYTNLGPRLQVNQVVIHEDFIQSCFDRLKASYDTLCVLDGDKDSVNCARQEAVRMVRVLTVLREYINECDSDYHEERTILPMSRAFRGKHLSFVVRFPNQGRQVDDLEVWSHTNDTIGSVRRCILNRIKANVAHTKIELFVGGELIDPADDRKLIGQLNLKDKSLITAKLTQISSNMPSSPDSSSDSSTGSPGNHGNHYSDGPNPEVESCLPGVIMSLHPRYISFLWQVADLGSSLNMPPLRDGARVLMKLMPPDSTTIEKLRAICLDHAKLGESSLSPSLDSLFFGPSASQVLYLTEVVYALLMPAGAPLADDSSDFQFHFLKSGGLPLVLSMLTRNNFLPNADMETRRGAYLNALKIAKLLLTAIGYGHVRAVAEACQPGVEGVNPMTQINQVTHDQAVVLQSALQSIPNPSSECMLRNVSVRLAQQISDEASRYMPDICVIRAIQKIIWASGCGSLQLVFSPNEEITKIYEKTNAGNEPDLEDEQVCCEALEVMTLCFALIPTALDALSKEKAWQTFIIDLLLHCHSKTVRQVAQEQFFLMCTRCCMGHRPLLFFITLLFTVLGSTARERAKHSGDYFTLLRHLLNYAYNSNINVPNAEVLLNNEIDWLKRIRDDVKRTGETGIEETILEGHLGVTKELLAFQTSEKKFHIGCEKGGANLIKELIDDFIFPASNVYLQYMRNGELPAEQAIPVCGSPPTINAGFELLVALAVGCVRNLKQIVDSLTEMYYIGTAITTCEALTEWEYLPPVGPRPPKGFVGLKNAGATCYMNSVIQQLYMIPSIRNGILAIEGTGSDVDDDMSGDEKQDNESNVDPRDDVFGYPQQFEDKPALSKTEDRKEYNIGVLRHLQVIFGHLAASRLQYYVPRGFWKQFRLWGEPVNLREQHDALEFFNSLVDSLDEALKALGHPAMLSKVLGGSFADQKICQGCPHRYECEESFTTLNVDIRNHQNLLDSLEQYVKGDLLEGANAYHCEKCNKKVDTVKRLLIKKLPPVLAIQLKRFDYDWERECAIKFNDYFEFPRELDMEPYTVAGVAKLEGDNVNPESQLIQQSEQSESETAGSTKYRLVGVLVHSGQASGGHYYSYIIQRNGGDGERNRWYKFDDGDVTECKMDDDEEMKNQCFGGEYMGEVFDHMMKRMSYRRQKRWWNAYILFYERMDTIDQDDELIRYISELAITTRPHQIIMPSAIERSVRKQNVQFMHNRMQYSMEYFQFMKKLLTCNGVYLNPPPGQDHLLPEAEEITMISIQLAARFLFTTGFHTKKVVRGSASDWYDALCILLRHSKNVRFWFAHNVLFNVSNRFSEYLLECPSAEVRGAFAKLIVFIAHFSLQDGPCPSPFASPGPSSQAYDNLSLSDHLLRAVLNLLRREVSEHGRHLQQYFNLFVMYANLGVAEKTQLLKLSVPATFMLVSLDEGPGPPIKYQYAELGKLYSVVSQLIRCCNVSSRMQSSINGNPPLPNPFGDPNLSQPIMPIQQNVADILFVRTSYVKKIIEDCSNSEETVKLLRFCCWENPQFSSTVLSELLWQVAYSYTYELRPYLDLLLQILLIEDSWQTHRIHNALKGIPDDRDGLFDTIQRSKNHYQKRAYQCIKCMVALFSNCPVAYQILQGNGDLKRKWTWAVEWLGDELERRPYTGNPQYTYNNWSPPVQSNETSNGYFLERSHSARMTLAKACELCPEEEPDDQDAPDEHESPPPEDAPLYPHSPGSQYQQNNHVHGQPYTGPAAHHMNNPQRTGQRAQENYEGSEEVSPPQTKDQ
# Mast/stem cell growth factor receptor Kit (Homo sapiens), sequence (P10721 whole entry): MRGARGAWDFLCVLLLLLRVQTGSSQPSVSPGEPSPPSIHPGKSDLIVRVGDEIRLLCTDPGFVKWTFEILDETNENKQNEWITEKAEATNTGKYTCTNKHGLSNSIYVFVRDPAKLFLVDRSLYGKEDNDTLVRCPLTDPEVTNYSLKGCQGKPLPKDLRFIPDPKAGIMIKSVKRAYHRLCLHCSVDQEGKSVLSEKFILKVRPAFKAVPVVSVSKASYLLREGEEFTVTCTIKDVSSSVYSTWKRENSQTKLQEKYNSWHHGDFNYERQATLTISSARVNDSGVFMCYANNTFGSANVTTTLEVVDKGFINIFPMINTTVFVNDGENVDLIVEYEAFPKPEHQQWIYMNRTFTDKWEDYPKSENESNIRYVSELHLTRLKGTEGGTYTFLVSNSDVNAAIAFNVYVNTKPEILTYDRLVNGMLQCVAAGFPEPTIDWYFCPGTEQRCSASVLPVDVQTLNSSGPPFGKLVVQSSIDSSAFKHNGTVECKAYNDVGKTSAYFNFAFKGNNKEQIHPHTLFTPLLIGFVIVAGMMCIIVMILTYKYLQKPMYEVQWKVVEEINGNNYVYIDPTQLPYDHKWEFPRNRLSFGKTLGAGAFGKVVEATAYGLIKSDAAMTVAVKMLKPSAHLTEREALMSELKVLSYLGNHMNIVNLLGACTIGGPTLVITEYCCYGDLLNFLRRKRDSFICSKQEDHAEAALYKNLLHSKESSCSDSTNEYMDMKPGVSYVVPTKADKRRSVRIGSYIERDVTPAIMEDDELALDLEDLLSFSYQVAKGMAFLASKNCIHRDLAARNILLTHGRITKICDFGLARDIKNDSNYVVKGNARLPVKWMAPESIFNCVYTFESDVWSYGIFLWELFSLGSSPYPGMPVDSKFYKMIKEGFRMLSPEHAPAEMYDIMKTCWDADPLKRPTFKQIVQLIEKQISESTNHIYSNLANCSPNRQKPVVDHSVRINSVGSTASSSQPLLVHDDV
# Tyrosine-protein kinase JAK2 (Homo sapiens), sequence (O60674 whole entry): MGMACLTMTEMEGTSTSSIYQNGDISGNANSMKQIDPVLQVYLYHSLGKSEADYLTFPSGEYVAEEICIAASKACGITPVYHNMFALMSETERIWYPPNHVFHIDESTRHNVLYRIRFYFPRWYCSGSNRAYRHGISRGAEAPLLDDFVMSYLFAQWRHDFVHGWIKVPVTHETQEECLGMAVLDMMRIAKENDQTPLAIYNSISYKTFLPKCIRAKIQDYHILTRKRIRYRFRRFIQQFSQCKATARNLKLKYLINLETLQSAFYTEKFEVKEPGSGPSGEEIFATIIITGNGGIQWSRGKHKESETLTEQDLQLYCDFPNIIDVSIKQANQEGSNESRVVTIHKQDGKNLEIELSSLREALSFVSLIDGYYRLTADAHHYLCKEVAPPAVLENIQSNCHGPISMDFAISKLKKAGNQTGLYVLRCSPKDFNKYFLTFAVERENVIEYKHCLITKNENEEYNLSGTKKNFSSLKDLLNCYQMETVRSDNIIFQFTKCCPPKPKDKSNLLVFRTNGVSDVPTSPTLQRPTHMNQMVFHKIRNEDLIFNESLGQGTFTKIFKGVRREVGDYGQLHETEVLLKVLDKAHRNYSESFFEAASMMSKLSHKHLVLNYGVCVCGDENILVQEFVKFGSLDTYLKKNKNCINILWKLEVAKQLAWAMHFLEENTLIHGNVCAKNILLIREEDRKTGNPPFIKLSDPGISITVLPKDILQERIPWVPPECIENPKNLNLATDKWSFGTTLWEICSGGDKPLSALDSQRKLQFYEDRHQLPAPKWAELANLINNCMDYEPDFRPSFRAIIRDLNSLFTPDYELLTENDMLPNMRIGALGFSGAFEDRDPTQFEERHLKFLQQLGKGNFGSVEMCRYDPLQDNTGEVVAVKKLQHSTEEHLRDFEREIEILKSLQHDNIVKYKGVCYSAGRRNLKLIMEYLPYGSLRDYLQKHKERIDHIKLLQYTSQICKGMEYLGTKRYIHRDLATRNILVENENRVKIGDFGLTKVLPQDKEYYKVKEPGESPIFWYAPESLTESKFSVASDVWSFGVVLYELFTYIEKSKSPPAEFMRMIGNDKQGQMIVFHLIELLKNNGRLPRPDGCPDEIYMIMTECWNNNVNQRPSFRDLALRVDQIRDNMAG
SMILES,IC50 [1],further results
N#C/C(=C\c1cccc(/C=C(\C#N)C(=O)N[C@@H](Cc2ccccc2)c2ccccc2)c1)C(=O)N[C@@H](Cc1ccccc1)c1ccccc1,620 nM,
C[C@H](NC(=O)/C(C#N)=C/c1ccc(C(F)(F)F)cc1)c1ccccc1,,inhibition at 10 µM [2]: 63%
COc1ccc([C@H](C)NC(=O)/C(C#N)=C/c2cccc(/C=C(\C#N)C(=O)N[C@@H](C)c3ccc(OC)cc3)c2)cc1,1000 nM,
N#C/C(=C/c1cccc(Br)n1)C(=O)NCc1cccc(CNC(=O)/C(C#N)=C\c2cccc(Br)n2)c1,240 nM,inhibition [3]: inactive; inhibition [4]: inactive; IC50 [5]: 400 nM; IC50 [6]: 200 nM; inhibition [7]: inactive; IC50 [8]: 600 nM
N#C/C(=C/c1ccc(N2CCCCC2)cc1)C(=O)NCc1cccc(CNC(=O)/C(C#N)=C\c2ccc(N3CCCCC3)cc2)c1,> 5000 nM,
N#C/C(=C/c1ccc2[nH]ccc2c1)C(=O)NCc1cccc(CNC(=O)/C(C#N)=C\c2ccc3[nH]ccc3c2)c1,> 5000 nM,
C[C@H](NC(=O)/C(C#N)=C/c1cccnc1)c1ccccc1,,inhibition at 10 µM [2]: 44%
COc1cccc(/C=C(/C#N)C(=O)NCc2cccc(CNC(=O)/C(C#N)=C\c3cccc(OC)n3)c2)n1,> 5000 nM,
N#C/C(=C\c1ccccc1)C(=O)N1CCC(C(c2ccccc2)c2ccccc2)CC1,,inhibition at 10 µM [2]: 14%
N#C/C(=C/c1cnc[nH]1)C(=O)NCc1cccc(CNC(=O)/C(C#N)=C\c2cnc[nH]2)c1,> 5000 nM,
CC(C)c1ccc(/C=C(\C#N)C(=O)NCc2ccc(Cl)cc2)cc1,,inhibition at 10 µM [2]: 21%
C[C@H](NC(=O)/C(C#N)=C/c1cccc(/C=C(\C#N)C(=O)N[C@@H](C)c2ccccc2)n1)c1ccccc1,1280 nM,
N#C/C(=C\c1cccc(/C=C(\C#N)C(=O)N[C@@H](CO)c2ccccc2)n1)C(=O)N[C@@H](CO)c1ccccc1,> 2000 nM,
CCCCOc1ccc(/C=C(\C#N)C(=O)N[C@@H](C)c2ccccc2)cc1,,inhibition at 10 µM [2]: 31%
N#C/C(=C/c1csc2ccccc12)C(=O)NCc1cccc(CNC(=O)/C(C#N)=C\c2csc3ccccc23)c1,> 5000 nM,
N#C/C(=C/c1cc(-c2ccccc2)cs1)C(=O)NCc1cccc(CNC(=O)/C(C#N)=C\c2cc(-c3ccccc3)cs2)c1,> 5000 nM,
C[C@H](NC(=O)/C(C#N)=C/c1cccs1)c1ccccc1,,inhibition at 10 µM [2]: 14%
N#C/C(=C/c1ccc(-c2cccs2)s1)C(=O)NCc1cccc(CNC(=O)/C(C#N)=C\c2ccc(-c3cccs3)s2)c1,> 5000 nM,
COC(=O)c1ccc(/C=C(\C#N)C(=O)N[C@@H](C)c2ccccc2)cc1,,inhibition at 10 µM [2]: 67%
CCC[C@H](NC(=O)/C(C#N)=C/c1cccc(Br)n1)c1ccccc1,1200 nM,IC50 [5]: 2400 nM; inhibition [9]: Active; IC50 [6]: 800 nM; IC50 [10]: 5900 nM; IC50 [8]: 1700 nM; inhibition at 10 µM [2]: 97%

SMILES,IC50 [1],further results
Cc1ccc(Cl)c(C=C(C#N)C(=O)NCc2cccc(CNC(=O)C(C#N)=Cc3c(Cl)ccc(C)c3F)c2)c1F,600 nM,
CCC[C@H](NC(=O)/C(C#N)=C/c1cccc(/C=C(\C#N)C(=O)N[C@@H](CCC)c2ccccc2)n1)c1ccccc1,1200 nM,
N#C/C(=C/c1c[nH]c2ccccc12)C(=O)NCc1cccc(CNC(=O)/C(C#N)=C\c2c[nH]c3ccccc23)c1,> 5000 nM,
CCCCCCOc1ccc(/C=C(/C#N)C(=O)NCc2cccc(CNC(=O)/C(C#N)=C\c3ccc(OCCCCCC)cc3)c2)cc1,5000 nM,
C[C@H](NC(=O)/C(C#N)=C/c1cc(/C=C(\C#N)C(=O)N[C@@H](C)c2ccccc2)cc(/C=C(\C#N)C(=O)N[C@@H](C)c2ccccc2)c1)c1ccccc1,700 nM,
C[C@H](NC(=O)/C(C#N)=C/c1ccc(-c2ccccc2)cc1)c1ccccc1,,inhibition at 10 µM [2]: 49%
COc1ccc(/C=C(/C#N)C(=O)NCc2cccc(CNC(=O)/C(C#N)=C\c3ccc(OC)c(OC)c3)c2)cc1OC,2000 nM,
C[C@H](NC(=O)/C(C#N)=C/c1ccc(/C=C(\C#N)C(=O)N[C@@H](C)c2ccccc2Cl)cc1)c1ccccc1Cl,> 5000 nM,
N#C/C(=C\c1cccc(/C=C(\C#N)C(=O)N[C@@H](CO)c2ccccc2)c1)C(=O)N[C@@H](CO)c1ccccc1,> 2000 nM,
COc1ccc(C(CC2CC2)NC(=O)/C(C#N)=C/c2cccc(/C=C(\C#N)C(=O)NC(CC3CC3)c3ccc(OC)cc3)c2)cc1 (racemic),1200 nM,
N#C/C(=C\c1ccc(/C=C(\C#N)C(=O)N[C@@H](CO)c2ccccc2)cc1)C(=O)N[C@@H](CO)c1ccccc1,2000 nM,
N#C/C(=C/c1ccc([N+](=O)[O-])c(O)c1)C(=O)NCc1cccc(CNC(=O)/C(C#N)=C\c2ccc([N+](=O)[O-])c(O)c2)c1,700 nM,
CC[C@H](NC(=O)/C(C#N)=C/c1cccc(/C=C(\C#N)C(=O)N[C@@H](CC)c2ccccc2)c1)c1ccccc1,800 nM,
N#C/C(=C/c1cc(Cl)c(Cl)cn1)C(=O)NCc1cccc(CNC(=O)/C(C#N)=C\c2cc(Cl)c(Cl)cn2)c1,1250 nM,
C[C@H](NC(=O)/C(C#N)=C/c1ccc(/C=C(\C#N)C(=O)N[C@@H](C)c2ccccc2)cc1)c1ccccc1,> 5000 nM,
CCC[C@H](NC(=O)/C(C#N)=C/c1cccc(/C=C(\C#N)C(=O)N[C@@H](CCC)c2ccccc2)c1)c1ccccc1,600 nM,
N#C/C(=C/c1ccc(O)c(Br)c1)C(=O)NCc1cccc(CNC(=O)/C(C#N)=C\c2ccc(O)c(Br)c2)c1,> 10000 nM,
N#C/C(=C\C=C\c1ccc(O)c(O)c1)C(=O)NCc1cccc(CNC(=O)/C(C#N)=C/C=C/c2ccc(O)c(O)c2)c1,> 5000 nM,
C[C@H](NC(=O)/C(C#N)=C/c1cccc(/C=C(\C#N)C(=O)N[C@@H](C)c2ccccc2)c1)c1ccccc1,400 nM,IC50 [5]: 600 nM; IC50 [6]: 400 nM; IC50 [8]: 800 nM; inhibition at 10 µM [2]: 100%
